Drawing on ChEMBL document CHEMBL1124270, “Quinolone antibacterial agents. Synthesis and structure-activity relationships of 8-substituted quinoline-3-carboxylic acids and 1,8-naphthyridine-3-carboxylic acids” (1988), this text covers MIC, ED50 and DNA cleavage conc (gyrase) for five compounds.

Molecules are shown by their SMILES. Converted amounts (≈) assume the structure as drawn.

Format in all cases: functional
Test [1] relates to Enterobacter cloacae. Put plainly: Minimum inhibitory concentration against Enterobacter cloacae HA 2646 in vitro.
Test [2] concerns Pseudomonas aeruginosa. The test is described as follows: Minimum inhibitory concentration against Pseudomonas aeruginosa UI-18 in vitro.
In test [3] the test system is Mus musculus. The test is described as follows: In vivo potency against Escherichia coli vogel using mouse protection assay when given perorally. The note with it: po, read-out: PD50.
In test [4] the test system is Providencia rettgeri. Put plainly: Minimum inhibitory concentration against Providencia rettgeri H1771 in vitro.
The test system of test [5] is Mus musculus. The test is described as follows: In vivo potency against Streptococcus pneumoniae using mouse protection assay when given orally. To be noted: po, read-out: PD50.
Test [6] relates to Staphylococcus aureus. Put plainly: Minimum inhibitory concentration against Staphylococcus aureus UC-76 in vitro.
For test [7], the system named is Escherichia coli. Put plainly: Minimum inhibitory concentration against Escherichia coli vogel in vitro.
The test system of test [8] is Escherichia coli. The test is described as follows: Minimum inhibitory concentration against Escherichia coli H560 in vitro.
Test [9] relates to Streptococcus pneumoniae. The test is described as follows: Minimum inhibitory concentration against Streptococcus pneumoniae SV-1 in vitro.
The test system of test [10] is Klebsiella pneumoniae. Put plainly: Minimum inhibitory concentration against Klebsiella pneumoniae MGH-2 in vitro.
In test [11] the test system is Escherichia coli. The test is described as follows: Minimum concentration needed to produce linear DNA at an intensity relative to oxolinic at 10 ug/mL in Escherichia coli H560 in vitro. Put shortly: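 DNA gyrase cleavage test, run as previously described: end point is the lowest drug level (µg/mL) that yields linear DNA at a band intensity matching oxolinic acid at 10 µg/mL. Values come from duplicate or triplicate experiments and are stated as accurate to ±50%.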

In test [12] the test system is Enterococcus faecalis. Put plainly: Minimum inhibitory concentration against Streptococcus faecalis MGH-2 in vitro.
Test [13] deals with Staphylococcus aureus. Put plainly: Minimum inhibitory concentration against Staphylococcus aureus H228 in vitro.
In test [14] the test system is Streptococcus pyogenes. The test is described as follows: (§1) Minimum inhibitory concentration against Streptococcus pyogenes C203 in vitro.
Test [15] deals with Mus musculus. Put plainly: In vivo potency against Staphylococcus aureus using mouse protection assay when given orally. To be noted: po, read-out: PD50.
For test [16], the system named is Streptococcus pneumoniae. The test is described as follows: In vivo potency against Streptococcus pneumoniae using mouse protection assay following p.o. administration. The note with it: po, read-out: PD50.
In test [17] the test system is Staphylococcus aureus. Put plainly: In vivo potency against Staphylococcus aureus using mouse protection assay following s.c. administration. The note with it: sc, read-out: PD50.
Test [18] concerns Staphylococcus aureus. The test is described as follows: In vivo potency against Staphylococcus aureus using mouse protection assay following p.o. administration. The note with it: po, read-out: PD50.
Test [19] has as its system Streptococcus pneumoniae. Put plainly: In vivo potency against Streptococcus pneumoniae using mouse protection assay following s.c. administration. The note with it: sc, read-out: PD50.
In test [20] the test system is Mus musculus. Put plainly: In vivo potency against Escherichia coli vogel using mouse protection assay when given subcutaneously. To be noted: sc, read-out: PD50.
Test [21] relates to Bacteria. Described as §1.

As a reminder, the MIC is the least concentration at which growth counts as inhibited. Read a high MIC as a need for much substance. On to `NCC1CCN(c2c(F)cc3c(=O)c(C(=O)O)cn(C4CC4)c3c2F)C1` (stereo unspecified), for which the MIC in test [1] was 0.05 µg/mL (≈ 0.138 µM); in test [2], 0.2 µg/mL (≈ 0.55 µM); in [4] it was 0.1 µg/mL (≈ 0.275 µM); in test [6], 0.003 µg/mL (≈ 0.00826 µM); in [7] it was 0.025 µg/mL (≈ 0.0688 µM); in test [8], 0.006 µg/mL (≈ 0.0165 µM). Further, the minimal inhibitory concentration (MIC) in [9] was 0.006 µg/mL (≈ 0.0165 µM); in test [10], 0.05 µg/mL (≈ 0.138 µM); in test [12], 0.013 µg/mL (≈ 0.0358 µM); in [13] it was 0.025 µg/mL (≈ 0.0688 µM); in [14] it was 0.013 µg/mL (≈ 0.0358 µM). The results for the ED50 in [3], in test [5] and in test [15] were 6 mg/kg, 10 mg/kg and 78 mg/kg, respectively. In [11], the DNA cleavage conc (gyrase) was determined as 0.25 µg/mL.
As for `NCC1CCN(c2nc3c(cc2F)c(=O)c(C(=O)O)cn3C2CC2)C1` (stereo unspecified), the minimal inhibitory concentration (MIC) in test [1] was determined as 0.1 µg/mL (≈ 0.289 µM); in [2], 0.2 µg/mL (≈ 0.577 µM); in [4], 0.4 µg/mL (≈ 1.15 µM); in test [6], 0.006 µg/mL (≈ 0.0173 µM); in test [7], 0.1 µg/mL (≈ 0.289 µM); in test [8], 0.025 µg/mL (≈ 0.0722 µM). The MIC was 0.1 µg/mL (≈ 0.289 µM) in test [9]; 0.1 µg/mL (≈ 0.289 µM) in test [10]; 0.025 µg/mL (≈ 0.0722 µM) in test [12]; 0.2 µg/mL (≈ 0.577 µM) in [13]; 0.025 µg/mL (≈ 0.0722 µM) in [14]. The ED50 in test [3] stood at 17 mg/kg; in [5], 100 mg/kg; in [15], 55 mg/kg. Besides, in [11], the DNA cleavage conc (gyrase) is 0.5 µg/mL.
On to `CNCC1CCN(c2c(F)cc3c(=O)c(C(=O)O)cn(C4CC4)c3c2F)C1` (stereo unspecified), for which the MIC turned out to be 0.025 µg/mL (≈ 0.0662 µM) in test [1]; 0.2 µg/mL (≈ 0.53 µM) in [2]; 0.2 µg/mL (≈ 0.53 µM) in test [4]; 0.013 µg/mL (≈ 0.0344 µM) in test [6]; 0.05 µg/mL (≈ 0.132 µM) in test [7]; 0.006 µg/mL (≈ 0.0159 µM) in [8]. Besides, the minimal inhibitory concentration (MIC) was 0.006 µg/mL (≈ 0.0159 µM) in [9]; 0.05 µg/mL (≈ 0.132 µM) in test [10]; 0.013 µg/mL (≈ 0.0344 µM) in [12]; 0.025 µg/mL (≈ 0.0662 µM) in test [13]; 0.006 µg/mL (≈ 0.0159 µM) in test [14]. In addition, the ED50 in test [3] turned out to be 2 mg/kg; in [5], 2 mg/kg; in [15], 22 mg/kg. The compound further gave a DNA cleavage conc (gyrase) in test [11] of 0.25 µg/mL.
For `CNCC1CCN(c2nc3c(cc2F)c(=O)c(C(=O)O)cn3C2CC2)C1` (stereo unspecified), the ED50 stood at 27 mg/kg in [16]; 3 mg/kg in test [3]; 1 mg/kg in test [17]; 3 mg/kg in test [18]; 11 mg/kg in [19]; 1 mg/kg in test [20]. The MIC in test [1] turned out to be 0.2 µg/mL (≈ 0.555 µM); in [2], 0.8 µg/mL (≈ 2.22 µM); in test [4], 0.4 µg/mL (≈ 1.11 µM); in [6] it was 0.025 µg/mL (≈ 0.0694 µM); in [7] it was 0.1 µg/mL (≈ 0.277 µM); in test [8] it was 0.05 µg/mL (≈ 0.139 µM). Besides, the MIC was found to be 0.025 µg/mL (≈ 0.0694 µM) in [9]; 0.2 µg/mL (≈ 0.555 µM) in test [10]; 0.2 µg/mL (≈ 0.555 µM) in test [12]; 0.2 µg/mL (≈ 0.555 µM) in test [13]; 0.05 µg/mL (≈ 0.139 µM) in [21]. For the same compound, the DNA cleavage conc (gyrase) in [11] amounted to 1 µg/mL.
As to `CCNCC1CCN(c2c(F)cc3c(=O)c(C(=O)O)cn(C4CC4)c3c2F)C1` (stereo unspecified) [PD-117558], the ED50 in [16] stood at 3 mg/kg; in [3], 4 mg/kg; in test [17], 40 mg/kg; in test [18] it was 59 mg/kg; in test [19] it was 2 mg/kg; in [20] it was 1 mg/kg. The minimum inhibitory concentration (MIC) in test [1] is 0.1 µg/mL (≈ 0.255 µM); in test [2] it was 0.4 µg/mL (≈ 1.02 µM); in test [4], 0.2 µg/mL (≈ 0.511 µM); in test [6] it was 0.006 µg/mL (≈ 0.0153 µM); in [7], 0.05 µg/mL (≈ 0.128 µM); in test [8], 0.025 µg/mL (≈ 0.0639 µM). The MIC amounted to 0.025 µg/mL (≈ 0.0639 µM) in test [9]; 0.1 µg/mL (≈ 0.255 µM) in test [10]; 0.025 µg/mL (≈ 0.0639 µM) in test [12]; 0.025 µg/mL (≈ 0.0639 µM) in test [13]; 0.025 µg/mL (≈ 0.0639 µM) in test [14]. This compound also yielded a DNA cleavage conc (gyrase) in test [11] of 0.25 µg/mL.
